pEC50: −log10 of the molar value. Active and inactive are the calls of the source. The rule behind the calls is not given here.
Tests used:
[1] = target: T1, P2Y purinoceptor 1 (Rattus norvegicus, UniProt P49651); experiment: Agonist activity at rat P2Y1R assessed as glucose-dependent insulin secretion; format: functional
[2] = target: P2Y purinoceptor 1 (Rattus norvegicus) (UniProt P49651); experiment: Agonist activity at rat P2Y1R assessed as glucose-dependent insulin secretion relative to control; format: functional
[3] = target: T1, P2Y purinoceptor 1; experiment: Agonist activity at rat P2Y1R expressed in HEK293 cells assessed as release of intracellular calcium by fluorescence based assay; format: functional, cell-based
[4] = test system: Rattus norvegicus; experiment: Antiplatelet activity in Lewis rat assessed as inhibition of ADP-induced aggregation measuring prolongation in bleeding time at 10 mg/kg body weight, po administered 30 mins prior to tail incision measured after 5 mins; format: functional, organism-based; parameters: dose 10 mg/kg
How it was run: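 Anesthetized Lewis rats (n = 5) were dosed orally 30 min before the tail was cut. Then 2 mm of tail tip was removed and the tail was placed upright in a saline-filled tube. Time to first arrest of bleeding (no bleeding for 20 s) was recorded.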

[5] = Metabolic stability in human serum assessed as hydrolysis of compound at 40 mM incubated for 24 hrs measured after every 1 hr over 24 hrs by HPLC; format: ADME, cell-free; settings: read-out: Drug metabolism
How it was run: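 40 mM stock in water, 4.5 μL, combined with 180 μL human serum (healthy volunteer) and 540 μL RPMI-1640 and incubated at 37 °C for up to 24 h. Aliquots were heated to 80 °C for 30 min, cleaned up, and analysed by HPLC. Heat-only controls were run without serum. Hydrolysis was followed from the change in HPLC peak area.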

[6] = Half life in Tris buffer at pH 9.8 at 0.2 mg by HPLC in presence of alkaline phosphatase; format: physicochemical; settings: in vitro
How it was run: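 Compound 0.2 mg incubated with calf intestine alkaline phosphatase 12.5 units in Tris-HCl/MgCl2 at final pH 9.8 and 37 °C. Sampled hourly for 8 h; reaction stopped at 80 °C for 15 min. Samples passed through an anion-exchange cartridge. Half-life from change in HPLC peak area.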

[7] = test system: Serum; experiment: (§1) Half life in human serum at 40 mM by HPLC; format: ADME, cell-free; settings: 40000 µM
How it was run: (§2)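 Serum came from a healthy volunteer's whole blood (12 h at 4 °C, spun 1500g, stored at −80 °C). A 40 mM stock in water was mixed with serum and RPMI-1640 (1:3 serum:medium) and incubated at 37 °C for up to 24 h.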

[8] = target: P2Y purinoceptor 1 (Meleagris gallopavo, UniProt P49652); experiment: Agonist activity at turkey P2Y1R expressed in 1321N1 cells assessed as increase in intracellular calcium concentration by spectrofluorimetry; format: functional, cell-based
How it was run: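 Cell suspensions were treated with nucleotide at various concentrations at 37 °C in 10 mM Hepes-buffered saline pH 7.4 with 1 mM CaCl2 and 1 mM MgCl2. Maximal [Ca2+]i rise was read by dual-excitation spectrofluorometry and fitted to give EC50. Three experiments on separate days.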

[9] = test system: Serum; experiment: Ratio of half life of compound to half life of ADP in human serum at 40 mM by HPLC; format: ADME, cell-free; settings: 40000 µM; how it was run: as §2
[10] = as §1; format: ADME, cell-free; how it was run: as §2
[11] = test system: Mus musculus; experiment: Antidiabetic activity in db+/db- diabetic mouse model assessed as reduction in blood glucose level at 30 mg/kg body weight, iv administered 10 min post glucose challenge measured over 15 to 120 mins; format: functional, organism-based; parameters: dose 30 mg/kg
How it was run: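 Male db+/db− mice, 8 weeks old, grouped by body weight and glucose, then fasted overnight. Oral glucose 2 g/kg by gavage. Compound 30 mg/kg iv as in the naive-animal OGTT; n = 5. Blood glucose by glucometer at −30, 0, 15, 30, 60 and 120 min.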

[12] = test system: Platelet; experiment: Antiplatelet activity in human platelet rich plasma assessed as inhibition of ADP-induced platelet aggregation measured after 6 mins by aggregometry; format: functional
How it was run: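 Human PRP obtained by centrifuging plasma at 4400g for 30 s. PRP was incubated 15 min at 37 °C with compound (0.3–10 μM), then aggregation was induced with ADP 10 μM and read after 6 min on a platelet aggregation profiler. Prasugrel metabolite 10 μM served as positive control. One donor, duplicates.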

[13] = test system: Mus musculus; experiment: Antidiabetic activity in STZ treated fasted ICR mouse assessed as reduction in blood glucose level at 30 mg/kg body weight, iv administered 10 min post glucose challenge measured over 15 to 120 mins; format: functional, organism-based; parameters: dose 30 mg/kg
How it was run: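 Male ICR mice given STZ 100 mg/kg IP after 4 h fast. On day 10, after ~16 h overnight fast, oral D-glucose 1 g/kg was given at 0 min. Compound was dosed iv at 7.5, 15 or 30 mg/kg 10 min after glucose; saline controls. Blood glucose by glucometer at 15, 30, 60 and 120 min. n = 5.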

[14] = target: P2Y purinoceptor 12 (Homo sapiens) (UniProt Q9H244); experiment: Antagonist activity at human P2Y12R expressed in […] cells assessed as intracellular calcium level in presence of ADP; format: functional, cell-based
[15] = test system: Mus musculus; experiment: Antiplatelet activity in Balb/c mouse assessed as inhibition of ADP-induced aggregation measuring prolongation of bleeding time at 30 mg/kg body weight, iv; format: functional
How it was run: (§3)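 Anaesthetised Balb/c mice given compound iv (0.3, 3 or 30 mg/kg) or saline. Five minutes later 2 mm of the tail tip was cut and the tail placed vertically in saline. Time to first arrest of bleeding (no bleeding for 20 s) was recorded. Bars are standard deviation.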

[16] = Antiplatelet activity in human platelet rich plasma assessed as inhibition of ADP-induced platelet aggregation at 0.3 to 10 uM measured after 6 mins by aggregometry relative to control; format: functional
How it was run: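 Human platelet-rich plasma was obtained by spinning normal human plasma at 4400g for 30 s. PRP was incubated 15 min at 37 °C, then aggregation was induced with ADP (10 μM) and read after 6 min on a platelet aggregation profiler. PRP came from one subject, tested in duplicate. Prasugrel metabolite at 10 μM served as the positive control.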

[17] = test system: Rattus norvegicus; experiment: Antidiabetic activity in overnight fasted Wister Han rat assessed as reduction in blood glucose level at 30 mg/kg body weight, iv administered 10 mins post glucose challenge measured within 45 mins (reference value: 155 mg/dl); format: functional
[18] = test system: Rattus norvegicus; experiment: Antiplatelet activity in Lewis rat assessed as inhibition of ADP-induced aggregation measuring prolongation in bleeding time at 30 mg/kg body weight, po administered 30 mins prior to tail incision measured after 5 mins; format: functional, organism-based; parameters: dose 30 mg/kg
How it was run: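 Lewis rats given compound 30 mg/kg or aspirin 10 mg/kg PO 30 min before tail incision; n = 5. 2 mm tail tip cut, tail placed in saline. Time to first bleeding arrest (20 s without bleeding) was recorded, and blood volume was judged against calibrated volumes after brief 600g spin.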

[19] = test system: Mus musculus; experiment: Antiplatelet activity in Balb/c mouse assessed as inhibition of ADP-induced aggregation measuring prolongation in bleeding time at 30 mg/kg body weight, iv administered prior to tail incision measured after 5 mins relative to active clopidogrel metabolite R-361015; format: functional; how it was run: as §3
[20] = Chemical stability in HCL/KCL buffer at pH 1.4 assessed as hydrolysis rate constant of compound at 1.5 mg incubated for 24 hrs measured after every 1 hr over 12 hrs by HPLC; format: physicochemical; settings: pH 1.4, 24 h
How it was run: (§4)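 Diastereomeric mixture, 1.5 mg, dissolved in 0.2 M HCl/KCl buffer adjusted to pH 1.4 and kept at 37 °C with hourly sampling. Parent HPLC peak integrated over time (TEAA/acetonitrile 88:12) and fitted to pseudo-first-order kinetics to give rate constant and t1/2.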

[21] = target: P2Y purinoceptor 4 (Homo sapiens) (UniProt P51582); experiment: Agonist activity at P2Y4R; format: functional
[22] = target: P2Y purinoceptor 2 (Homo sapiens) (UniProt P41231); experiment: Agonist activity at P2Y2R; format: functional
[23] = target: P2Y purinoceptor 6 (Homo sapiens) (UniProt Q15077); experiment: Agonist activity at P2Y6R; format: functional
[24] = Half life in HCL/KCL buffer at pH 1.4 at 1.5 mg by HPLC; format: physicochemical; how it was run: as §4
[25] = test system: Mus musculus; experiment: Antidiabetic activity in overnight fasted CD1 mouse assessed as reduction in blood glucose level at 30 mg/kg body weight, iv administered 10 mins post glucose challenge; format: functional, organism-based; parameters: dose 30 mg/kg

Chain of P2Y purinoceptor 6 (Homo sapiens) (Q15077 whole entry): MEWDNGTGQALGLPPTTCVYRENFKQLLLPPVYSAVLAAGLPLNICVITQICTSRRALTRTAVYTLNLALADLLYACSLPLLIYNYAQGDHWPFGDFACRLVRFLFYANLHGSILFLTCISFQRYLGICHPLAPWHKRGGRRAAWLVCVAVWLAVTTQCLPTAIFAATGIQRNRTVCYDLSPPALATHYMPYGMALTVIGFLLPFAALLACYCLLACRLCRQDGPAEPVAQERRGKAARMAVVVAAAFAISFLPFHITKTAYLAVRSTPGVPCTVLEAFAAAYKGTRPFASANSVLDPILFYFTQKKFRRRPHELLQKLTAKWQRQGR
Chain of P2Y purinoceptor 4 (Homo sapiens) (P51582 whole entry): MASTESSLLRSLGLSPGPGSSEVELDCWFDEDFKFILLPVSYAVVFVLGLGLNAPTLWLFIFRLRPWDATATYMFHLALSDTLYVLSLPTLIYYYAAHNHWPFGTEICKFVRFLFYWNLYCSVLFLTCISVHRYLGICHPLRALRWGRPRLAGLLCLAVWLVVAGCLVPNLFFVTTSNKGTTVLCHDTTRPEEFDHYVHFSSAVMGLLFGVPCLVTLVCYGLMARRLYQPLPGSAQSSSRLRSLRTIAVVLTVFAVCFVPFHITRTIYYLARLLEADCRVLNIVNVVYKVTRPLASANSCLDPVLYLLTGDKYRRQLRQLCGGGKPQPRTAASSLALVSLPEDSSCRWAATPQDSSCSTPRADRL
Chain of P2Y purinoceptor 1 (Meleagris gallopavo, UniProt P49652) (P49652 whole entry): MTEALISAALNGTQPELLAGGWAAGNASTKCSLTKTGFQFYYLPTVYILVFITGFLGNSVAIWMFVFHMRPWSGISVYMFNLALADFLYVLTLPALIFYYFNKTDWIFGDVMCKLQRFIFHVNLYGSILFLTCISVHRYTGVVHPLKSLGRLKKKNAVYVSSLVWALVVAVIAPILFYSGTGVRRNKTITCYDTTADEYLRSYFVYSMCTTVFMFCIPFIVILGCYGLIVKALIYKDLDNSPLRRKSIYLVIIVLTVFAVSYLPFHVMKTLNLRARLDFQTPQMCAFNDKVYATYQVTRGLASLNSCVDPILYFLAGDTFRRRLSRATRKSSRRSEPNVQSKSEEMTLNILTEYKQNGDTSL
Chain of P2Y purinoceptor 2 (Homo sapiens) (P41231 whole entry): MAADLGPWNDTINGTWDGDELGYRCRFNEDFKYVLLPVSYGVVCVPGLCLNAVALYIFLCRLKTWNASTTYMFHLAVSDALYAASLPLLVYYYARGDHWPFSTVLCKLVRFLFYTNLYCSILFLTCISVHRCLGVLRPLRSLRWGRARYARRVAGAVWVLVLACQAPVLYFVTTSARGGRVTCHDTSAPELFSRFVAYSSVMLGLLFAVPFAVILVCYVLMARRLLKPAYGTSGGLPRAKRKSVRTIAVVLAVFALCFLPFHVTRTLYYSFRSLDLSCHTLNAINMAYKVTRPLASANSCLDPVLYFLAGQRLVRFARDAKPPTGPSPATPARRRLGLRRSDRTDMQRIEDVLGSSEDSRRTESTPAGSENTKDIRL
T1 sequence (P49651 whole entry): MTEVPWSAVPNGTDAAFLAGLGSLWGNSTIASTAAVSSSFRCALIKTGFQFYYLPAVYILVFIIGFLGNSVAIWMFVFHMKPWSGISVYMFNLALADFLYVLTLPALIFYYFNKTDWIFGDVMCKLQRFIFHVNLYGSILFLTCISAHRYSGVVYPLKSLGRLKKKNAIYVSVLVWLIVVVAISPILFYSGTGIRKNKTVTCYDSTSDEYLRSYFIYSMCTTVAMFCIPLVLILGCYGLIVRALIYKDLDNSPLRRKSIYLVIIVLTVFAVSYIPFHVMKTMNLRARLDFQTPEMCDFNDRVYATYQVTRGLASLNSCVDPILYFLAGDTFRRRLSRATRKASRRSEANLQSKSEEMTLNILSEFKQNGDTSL
Chain of P2Y purinoceptor 1 (Rattus norvegicus) (P49651 whole entry): as above
Chain of P2Y purinoceptor 12 (Homo sapiens) (Q9H244 whole entry): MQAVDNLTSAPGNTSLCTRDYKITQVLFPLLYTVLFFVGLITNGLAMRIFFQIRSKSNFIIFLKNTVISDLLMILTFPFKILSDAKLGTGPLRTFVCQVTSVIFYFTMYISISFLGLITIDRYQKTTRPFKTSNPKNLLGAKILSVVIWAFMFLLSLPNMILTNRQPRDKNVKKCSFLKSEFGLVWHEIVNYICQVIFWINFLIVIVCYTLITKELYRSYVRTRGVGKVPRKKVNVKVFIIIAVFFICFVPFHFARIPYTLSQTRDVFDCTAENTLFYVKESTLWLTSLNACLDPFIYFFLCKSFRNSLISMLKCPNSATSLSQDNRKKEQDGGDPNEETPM

## B[P@@](=O)(OC[C@H]1O[C@@H](n2cnc3c(N)nc(SC)nc32)[C@H](O)[C@@H]1O)OP(=O)(O)OP(=O)(O)O
[1]
  pEC50: 7.55
[2]
  fold change (FC): 9
[3]
  pEC50: 8.59

## CC(=O)Oc1ccccc1C(=O)O
[4]
  inhibition: Active

## CSc1nc(N)c2ncn([C@@H]3O[C@H](COP(=O)(O)OP(=O)(O)O)[C@@H](O)[C@H]3O)c2n1
[5]
  metabolised at 24 h, 40000 µM: 50%
[6]
  t1/2: 4.5 h
[7]
  t1/2: 23 h

## B[P@](=O)(OC[C@H]1O[C@@H](n2cnc3c(N)nc(SC)nc32)[C@H](O)[C@@H]1O)OP(=O)(O)OP(=O)(O)OC[C@H]1O[C@@H](n2cnc3c(N)nc(SC)nc32)[C@H](O)[C@@H]1O.CCCCN(CCCC)CCCC.CCCCN(CCCC)CCCC.CCCCN(CCCC)CCCC (single isomer, unassigned)
[8]
  pEC50: 6.72
[9]
  Ratio: 7
[10]
  half-life at 40000 µM: 14 h

## [BH3-][P@@](=O)(OC[C@H]1O[C@@H](n2cnc3c(N)nc(SC)nc32)[C@H](O)[C@@H]1O)OP(=O)([O-])[O-].[Na+].[Na+].[Na+]
[11]
  Activity: Active
[12]
  inhibition: Active
[13]
  Activity: Active
[14]
  Activity: Active
[6]
  t1/2: 6 h
[15]
  Time: 16 min
[16]
  fold change (FC): 3
[17]
  Activity: 87 mg/dL
[10]
  half-life at 40000 µM: > 24 h
[18]
  inhibition: Active
[19]
  fold change (FC): 1.5

## [BH3-]P(=O)(OC[C@H]1O[C@@H](n2cnc3c(N)nc(SC)nc32)[C@H](O)[C@@H]1O)OP(=O)([O-])[O-].[Na+].[Na+].[Na+] (mixture of isomers)
[20]
  Drug degradation: 2 ×10⁻⁵ /s
[21]
  Activity: inactive
[5]
  metabolised at 24 h, 40000 µM: 30%
[22]
  Activity: inactive
[23]
  Activity: inactive
[24]
  half-life: 7.3 h

## B[P@@](=O)(OC[C@H]1O[C@@H](n2cnc3c(N)nc(SC)nc32)[C@H](O)[C@@H]1O)OP(=O)(O)OP(=O)(O)OC[C@H]1O[C@@H](n2cnc3c(N)nc(SC)nc32)[C@H](O)[C@@H]1O.CCCCN(CCCC)CCCC.CCCCN(CCCC)CCCC.CCCCN(CCCC)CCCC
[8]
  pEC50: 6.85
[9]
  Ratio: 7
[10]
  half-life at 40000 µM: 14 h

## B[P@](=O)(OC[C@H]1O[C@@H](n2cnc3c(N)nc(SC)nc32)[C@H](O)[C@@H]1O)OP(=O)(O)O
[8]
  pEC50: 5.96
[25]
  Activity: inactive

## [BH3-][P@@](=O)(OC[C@H]1O[C@@H](n2cnc3c(N)ncnc32)[C@H](O)[C@@H]1O)OP(=O)([O-])[O-].[Na+].[Na+].[Na+]
[8]
  pEC50: 6.66
[6]
  t1/2: 4.2 h
[7]
  t1/2: 3.5 h

## B[P@](=O)(OC[C@H]1O[C@@H](n2cnc3c(N)ncnc32)[C@H](O)[C@@H]1O)OP(=O)(O)O
[8]
  pEC50: 6.02

## CC(=O)Oc1cc2c(s1)CCN(C(C(=O)C1CC1)c1ccccc1F)C2 (stereo not given)
[15]
  Time: 9 min

## BP(=O)(OC[C@H]1O[C@@H](n2cnc3c(N)nc(SC)nc32)[C@H](O)[C@@H]1O)OP(=O)(O)OP(=O)(O)OC[C@H]1O[C@@H](n2cnc3c(N)nc(SC)nc32)[C@H](O)[C@@H]1O.CCCCN(CCCC)CCCC.CCCCN(CCCC)CCCC.CCCCN(CCCC)CCCC (mixture of isomers)
[21]
  Activity: inactive
[22]
  Activity: inactive
[23]
  Activity: inactive

## Nc1ncnc2c1ncn2[C@@H]1O[C@H](COP(=O)(O)OP(=O)(O)O)[C@@H](O)[C@H]1O [ADENOSINE DIPHOSPHATE]
[6]
  t1/2: 4 h
[7]
  t1/2: 2 h

## BP(=O)(OC[C@H]1O[C@@H](n2cnc3c(N)ncnc32)[C@H](O)[C@@H]1O)OP(=O)(O)O (stereo not given in full)
[21]
  Activity: inactive
[22]
  Activity: inactive
[23]
  Activity: inactive
